Laboratory results from article PMC4203514 (Autophagy, 2014).

What was measured:
[1] = system: patients with advanced solid tumors; experiment: Treatment-related adverse events by grade; assay type: in vivo, human
How it was run: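 Patients who took at least one dose of the oral test compound, given with a dose-intense oral alkylating agent, were evaluable for toxicity. Adverse events were graded by NCI Common Toxicity Criteria v3.0, and haematological toxicities were attributed to the alkylating agent. Complete blood counts were done weekly for the first 6 wk and biweekly thereafter. Treatment ran in 28 d cycles.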

[2] = Population pharmacokinetics of HCQ in whole blood; assay type: in vivo, human; conditions: for Vd/F: human, oral, Vc/F, apparent central volume of distribution
How it was run: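 Whole blood was sampled in sodium heparin pre-dose and at 2, 4, 8 and 12 wk and 6 mo, then stored at −70 °C. Samples were assayed in duplicate by HPLC-MS/MS with a deuterated internal standard against a 1/x-weighted linear curve (1–5000 ng/mL; LLOQ 1.0 ng/mL). One- and two-compartment first-order models were fitted by nonlinear mixed-effects (Lindstrom-Bates) with log-normal inter-individual variability. Precision came from 1000 bootstrap runs, and individual parameters were used for profile simulations.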

glioma = conditions: cited from earlier work
[3] = system: peripheral blood mononuclear cells; experiment: Autophagic vacuole; assay type: in vivo, human; conditions: after 2 wk run-in of HCQ; baseline 2.19
[4] = all patients (37 evaluable for toxicities)
[5] = population PK, 1000 bootstrap runs
[6] = population PK, whole blood, 35 patients

## CCN(CCO)CCCC(C)Nc1ccnc2cc(Cl)ccc12 (stereo not drawn) [HCQ, hydroxychloroquine]
[1]; HCQ 800 mg (n = 15) with TMZ
  Dyspepsia G1/G2: 1 (7) No. (%)
  Fatigue G1/G2: 7 (47) No. (%)
  Headaches G1/G2: 2 (13) No. (%)
  Leukopenia G3/G4: 1 (7) No. (%)
  Lymphopenia G1/G2: 3 (20) No. (%)
  Lymphopenia G3/G4: 1 (7) No. (%)
  Myalgias G1/G2: 1 (7) No. (%)
  Nausea G1/G2: 6 (40) No. (%)
  Neutropenia G3/G4: 2 (13) No. (%)
  Pruritus G1/G2: 1 (7) No. (%)
  Rash G1/G2: 2 (13) No. (%)
  Taste change G1/G2: 1 (7) No. (%)
  Thrombocytopenia G3/G4: 2 (13) No. (%)
  Vomiting G1/G2: 3 (20) No. (%)
[1]; HCQ 1000 mg (n = 7) with TMZ
  Abdominal pain G1/G2: 2 (29) No. (%)
  Anemia G3/G4: 1 (14) No. (%)
  Anorexia G1/G2: 1 (14) No. (%)
  Constipation G1/G2: 1 (14) No. (%)
  Diarrhea G1/G2: 3 (43) No. (%)
  Dizziness G1/G2: 1 (14) No. (%)
  Fatigue G1/G2: 5 (71) No. (%)
  Headaches G1/G2: 1 (14) No. (%)
  Lymphopenia G1/G2: 1 (14) No. (%)
  Nausea G1/G2: 5 (71) No. (%)
  Pruritus G1/G2: 1 (14) No. (%)
  Rash G3/G4: 1 (14) No. (%)
  Taste change G1/G2: 1 (14) No. (%)
  Thrombocytopenia G1/G2: 2 (29) No. (%)
  Vomiting G1/G2: 2 (29) No. (%)
[1]; HCQ 1200 mg (n = 8) with TMZ
  Anemia G1/G2: 1 (13) No. (%)
  Anorexia G1/G2: 3 (38) No. (%)
  Bradycardia G1/G2: 1 (13) No. (%)
  Constipation G1/G2: 2 (25) No. (%)
  Diarrhea G1/G2: 2 (25) No. (%)
  Fatigue G1/G2: 7 (88) No. (%)
  Hypotension G1/G2: 1 (13) No. (%)
  Lymphopenia G3/G4: 1 (13) No. (%)
  Nausea G1/G2: 4 (50) No. (%)
  Nausea G3/G4: 1 (13) No. (%)
  Rash G1/G2: 1 (13) No. (%)
  Thrombocytopenia G1/G2: 1 (13) No. (%)
  Vomiting G1/G2: 2 (25) No. (%)
  Vomiting G3/G4: 1 (13) No. (%)
[1]; [4]
  ≥ grade 1 treatment-related anorexia: 35%
  ≥ grade 1 treatment-related constipation: 22%
  ≥ grade 1 treatment-related diarrhea: 24%
  ≥ grade 1 treatment-related fatigue: 97%
  ≥ grade 1 treatment-related nausea: 65%
[2]; whole blood, bootstrap estimate, population PK, 1000 bootstrap runs
  Vd/F: 500 L
[2]; whole blood, model estimate, population PK, 35 patients
  Vd/F: 486 L
[2]; [5]
  Cl/F, apparent oral clearance, bootstrap estimate: 10.085 L/h
  Ka, absorption rate constant, bootstrap estimate: 0.999 h⁻¹
  Vp/F, apparent peripheral volume of distribution, bootstrap estimate: 1400.415 L
[2]; [6]
  Cl/F, apparent oral clearance, model estimate: 9.975 L/h
  Ka, absorption rate constant, model estimate: 0.998 h⁻¹
  Vp/F, apparent peripheral volume of distribution, model estimate: 1406.52 L
[2]; simulated for individual patients with final PK model, (16 d)
  Time to steady-state HCQ blood concentration, on average: 400 h
glioma; HCQ 800 mg with TMZ 75 mg/m^2 daily and brain radiation
  Myelosuppression: all experienced grade 4 myelosuppression
glioma; combined with TMZ 75 mg/m^2 daily for 6 wk with concomitant brain radiation
  Maximal tolerated dose of HCQ: 600 mg daily
[3]
  Mean AV count per cell in PBMC: 2.45
